# Bioassay records: PubChem BioAssay, several laboratories
# GSH bead fluor: GSH bead compound fluorescence profile; actives 0.25% (n = 190,000); GSH beads flow cytometry, compound fluorescence 488/530 nm; stronger effect = higher value; AID 1776; fluorescence (KMESF) at 10 µM; in the data active = fluorescence above about 89;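 note: glutathione beads carrying GST-tagged Bcl family fusion proteins plus one bare bead set; values are compound well signal with DMSO vehicle wells as background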
# ABCB1 inh: blocks JC-1 efflux by human ABCB1 transporter. P08183. CCRF-Adr cells, flow cytometry. inhibition, % at 6.6 µM. actives 0.067% (n = 190,000); in the data active = inhibition above about 40%;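 note: 0% = vehicle and 100% = reference inhibitor; higher value means more JC-1 retained so stronger ABCB1 efflux block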
# Avidin fluor: compound fluoresces at 488/530 nm on avidin beads; compound fluorescence 488/530 nm, flow cytometry; stronger effect = higher value; actives 0.38% (n = 220,000); fluorescence (KMESF) at 10 µM; AID 1775; in the data active = fluorescence above about 47
# Lmaj promast: Leishmania major promastigote growth inhibition. Leishmania major promastigotes, resazurin fluorescence viability. inhibition, % at 10 µM. actives 9% (n = 200,000). AID 1063;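 note: promastigotes grown with compound for 44 hours at 28 °C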
# ABCG2 block: blocks JC-1 efflux by human ABCG2 transporter; Q9UNQ0; IgMXP3 cells, flow cytometry; inhibition, % at 6.6 µM; actives 0.1% (n = 190,000); AID 1325;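 active = inhibition above 80%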;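 note: 0% = DMSO and 100% = nicardipine control wells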
#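 Times: 10 min at 25 °C | Test system: Two drug-resistant human cell lines, ABCG2 and ABCB1 | Quantity: 3 million cells/mL final, two lines in 1:1 ratio | Signal: Flow cytometry, 530 nm JC-1 signal | Dosing: Compound at 6.6 µM | Controls: Nicardipine and DMSO wells | Reagent: JC-1 as fluorescent efflux pump substrate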
# PKD1 kinase inh: blocks activity of human protein kinase D1; Q15139; PKD1 kinase fluorescence polarization assay; inhibition, % (concentration not given with the values); actives 0.056% (n = 200,000)
# Target sequence (Q15139 whole entry, looked up): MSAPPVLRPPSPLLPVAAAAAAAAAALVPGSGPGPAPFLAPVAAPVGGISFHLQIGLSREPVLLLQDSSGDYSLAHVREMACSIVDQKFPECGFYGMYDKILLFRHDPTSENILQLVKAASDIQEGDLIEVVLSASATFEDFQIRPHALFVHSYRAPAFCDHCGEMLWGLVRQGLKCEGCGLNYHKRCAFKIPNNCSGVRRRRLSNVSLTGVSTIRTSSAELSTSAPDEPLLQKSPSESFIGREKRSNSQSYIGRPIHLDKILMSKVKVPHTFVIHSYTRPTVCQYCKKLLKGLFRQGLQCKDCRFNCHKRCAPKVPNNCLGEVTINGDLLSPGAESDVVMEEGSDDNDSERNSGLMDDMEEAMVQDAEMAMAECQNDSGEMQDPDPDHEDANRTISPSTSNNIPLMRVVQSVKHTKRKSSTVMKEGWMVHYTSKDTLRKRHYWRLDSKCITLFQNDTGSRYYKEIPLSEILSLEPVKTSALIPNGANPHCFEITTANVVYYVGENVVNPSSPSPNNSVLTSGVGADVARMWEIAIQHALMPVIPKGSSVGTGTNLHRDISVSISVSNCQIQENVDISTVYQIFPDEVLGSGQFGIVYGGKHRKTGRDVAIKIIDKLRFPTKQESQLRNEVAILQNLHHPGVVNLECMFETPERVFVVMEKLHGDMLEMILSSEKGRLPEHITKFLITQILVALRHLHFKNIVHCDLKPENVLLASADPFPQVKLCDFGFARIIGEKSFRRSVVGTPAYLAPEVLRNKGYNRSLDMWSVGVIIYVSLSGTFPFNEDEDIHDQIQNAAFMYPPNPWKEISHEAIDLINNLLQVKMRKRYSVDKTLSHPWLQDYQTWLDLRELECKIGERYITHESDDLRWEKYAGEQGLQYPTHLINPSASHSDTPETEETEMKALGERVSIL
# The depositor's hits bear a star; . = no result given. This excerpt belongs to a sample that is enriched for hits. Cut-off read from the data, not from the text of the source, unless noted: active = inhibition above about 50%; inactive = the rest.
SMILES,GSH bead fluor,ABCB1 inh,Avidin fluor,Lmaj promast,ABCG2 block,PKD1 kinase inh
Cc1ccc(C)c(N2CCN(CC3CC=CCC3)CC2)c1 (stereo not given),15,0,4,87*,1,-1
CCOC(=O)COc1cc2oc(=O)cc(C)c2cc1[N+](=O)[O-],8,2,3,4,10,4
CCC1=Nc2cc(C(=O)NCCCOC)ccc2Sc2ccccc21,35,0,13,19,7,0
COc1ccccc1NC(=O)Cn1nnc(-c2ccccc2NS(=O)(=O)c2ccccc2)n1,10,0,8,51*,0,0
Cc1ccc(NC(=O)C2CCN(S(=O)(=O)c3ccccc3)CC2)cc1,26,0,11,-3,5,-3
CC(C)(C)c1ccc(-c2noc(-c3ccc4c(c3)CCO4)n2)cc1,.,.,7,.,.,.
CCOC(=O)CN1C(=O)C(Sc2n[nH]c(-c3ccccc3)n2)CCc2ccccc21 (stereo not given),12,2,12,16,4,-1
O=C(NC1CCCCC1)NC1CC2CCCC(C1)N2C1CCCC1 (stereo not given),30,0,8,-7,0,-1
COc1ccc(/C=C/C(=O)Nc2c(C(=O)O)[nH]c3ccccc23)cc1OC,.,.,7,.,.,.
Cc1cccc(-n2ncc3c(NCc4cccs4)ncnc32)c1,20,1,8,97*,28,-1
COC(=O)c1ccccc1NC(=S)N(Cc1ccc2c(c1)OCO2)Cc1cc2ccc(C)cc2[nH]c1=O,8,2,16,97*,-2,-9
Cc1cc(NC(=O)CCN2C(=O)C3C4C=CC(C4)C3C2=O)ccc1Br (stereo not given),14,1,13,-3,20,7
O=C(Cc1c[nH]c2ccccc12)NCc1ccccc1F,18,0,9,1,-1,-4
CCCCC[n+]1ccn(-c2nc3ccccc3nc2[N-]S(=O)(=O)c2ccc(C)cc2)c1,10,0,9,100*,0,-8
COc1ccc(NC(=O)Cc2ccc(Cl)c(Cl)c2)cn1,19,1,7,5,5,1
O=C(O)CC12CC3CC(C1)CC(n1ncc(NCc4ccco4)c(Cl)c1=O)(C3)C2,.,.,5,.,.,.
CC(C)Cc1nc(N2CCN(C(=O)c3ccco3)CC2)c(C#N)c2c1CCC2,10,1,39,51*,3,0
CC1CCC(C(C)C)C(OCC(O)CNC(C)c2ccccc2)C1 (stereo not given),24,1,14,77*,1,-10
NCCCCCc1nnc(SCC(=O)Nc2cccc(Cl)c2)o1,71,0,6,36,1,-15
O=S(=O)(c1ccc2c(c1)OCCO2)N1CCC(n2cnc3cc(F)ccc32)CC1,17,0,4,69*,1,10
COc1cc(/C=C(\C#N)C(=O)NCC2CCCO2)ccc1OCCC(C)C (stereo not given),.,.,8,.,.,.
CCN1C(=O)/C(=C2\SC(=S)N(NC(=O)c3ccccc3O)C2=O)c2ccccc21,.,.,9,.,.,.
COc1ccc(/C=N/OCC(=O)N=Nc2c(O)[nH]c3ccc(Br)cc23)cc1OC,0,0,13,63*,-5,-6
Cc1nn(-c2ccccc2)c(C)c1-c1cc(C(=O)N/N=C/c2cccnc2)[nH]n1,11,-1,9,29,10,4
COc1ccc(-c2cc(C(=O)Nc3cccc(S(=O)(=O)NCc4ccco4)c3)c3ccccc3n2)cc1OC,17,-1,8,72*,-1,-8
SMILES,GSH bead fluor,ABCB1 inh,Avidin fluor,Lmaj promast,ABCG2 block,PKD1 kinase inh
CC(C)Oc1ccc(C(CC(=O)O)NC(=O)c2cccs2)cc1 (stereo not given),30,0,.,-4,1,-1
CCN1CCN(CC(=O)N2N=C(c3cccs3)CC2c2ccc(C)cc2)C(=O)C1=O (stereo not given),19,1,10,-6,0,-4
CCCS(=O)(=O)N1CCN(C2Cc3ccccc3C2)CC1,.,.,6,.,.,.
O=C(Nc1cccc2ccccc12)c1ccc([N+](=O)[O-])s1,19,2,5,100*,8,5
N=c1c2c(n(Cc3ccc(Cl)c(Cl)c3)c3c1CCC3)CCCC2,18,0,10,100*,4,10
CNC(=O)Nc1ccccc1NC(=O)NC,25,1,23,-9,26,-3
O=C(NCCCN1CCOCC1)c1c(O)c2ccccc2[nH]c1=O,18,1,17,7,5,-3
COc1ccc(/C=C/c2nc3ccccc3n2C)cc1,25,1,10,85*,21,-6
CC(C)[C@H](NC(=O)c1ccccc1Cl)C(=O)NC1CCCCCC1,25,0,10,22,-1,-2
COc1ccc(OCC(=O)Nc2ccc(S(=O)(=O)N3CCOCC3)cc2)cc1,14,0,4,-3,2,3
Cc1ccc(/C=N/NC(=O)Cn2cncn2)cc1,21,0,7,-1,1,3
Cc1[nH]c(=O)[nH]c(=O)c1S(=O)(=O)N1CCCC(C(=O)NCCC2=CCCCC2)C1 (stereo not given),67,2,9,-1,4,2
CCOc1cccc(OCCOCCN(C)Cc2ccccc2)c1,25,0,12,79*,1,-2
Cc1[nH]c2ccccc2c1SCC(=O)N1CCCc2ccccc21,25,0,8,99*,1,-9
N#Cc1cc(NC(=O)c2ccc(F)cc2)c(=O)n2c1[nH]c1ccccc12,19,0,10,-1,-1,-2
Fc1ccccc1C(c1nnnn1C1CCCC1)N1CCN(Cc2ccccc2)CC1 (stereo not given),15,1,24,61*,1,-3
CCc1ccc(/C([O-])=C(/C(=S)NCCN2CCOCC2)[n+]2ccccc2)cc1,25,0,9,-6,-2,-3
CC(C)(C)c1nnc(N/N=C/c2ccccc2O)n(N)c1=O,14,0,8,98*,-2,-7
COc1ccc(CN(C(=O)Cc2c[nH]c3ccccc23)C(C(=O)NC2CCCCC2)c2ccc(C)o2)cc1 (stereo not given),28,4,3,69*,7,-5
Cc1nn(-c2ccccc2)c(Cl)c1C(=O)NCC(=O)O,24,0,10,-6,2,1
Cc1cc(C)c([N+](=O)[O-])cc1NC(=O)CCSc1ccccc1Cl,5,1,11,55*,43,-2
CC(C)N(C)C1CCN(C(=O)Nc2ccc(Cl)c(Cl)c2)CC1,28,0,38,60*,0,-5
C/C(=N\N=C1\NC(=O)CC(C(=O)O)S1)c1ccc(F)cc1 (stereo not given),3,1,10,52*,-2,-11
